Most compounds without a hit are left out; they make up all but 3% or so of the library.
Lipid droplet: inhibitors of hepatocyte lipid droplet formation, primary screen, imaging, high-throughput imaging, BODIPY stain; AML12 mouse hepatocytes, oleate lipid droplets; inhibition, % at 6.5 µM; hit rate 0.4% among 240,000; AID 1656, 2009;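 active = lipid droplet intensity inhibited by at least 50%, with more than 500 cells counted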
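Assay system: AML12 hepatocytes (mouse); Probe or stimulus: oleic acid at 100 µM to induce lipid droplet formation; Dosing: compound at 6.5 µM only; Schedule: compound with oleate, overnight; Detection: fluorescence imaging, 20x objective, two fields per well; Measure: % inhibition of lipid droplet signal.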
GC-A act: GC-A stimulated cGMP production enhancers – HEK293 GC-A cells, cGMP TR-FRET, EC30 ANP, primary screen; Atrial natriuretic peptide receptor 1 (Homo sapiens), P16066; 0% at EC30 ANP, 100% saturating ANP; activation, % at 10 µM; hit rate 0.14% among 370,000; in the data active = activation above about 40%
NPR2 activator: human GC-B receptor activators, primary screen, HEK293 GC-B cells, cGMP TR-FRET, EC30 CNP. Atrial natriuretic peptide receptor 2 (Homo sapiens), P20594. 0% at EC30 CNP, 100% saturating CNP. activation, % at 10 µM. hit rate 0.11% among 370,000;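 active = activation at 10 µM reaching about 35% in either raw or pattern-adjusted values, limit read from the data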
GRIN3A LBD mod: binders of NR3A ligand-binding domain, primary screen, biophysical, differential scanning fluorimetry, uHTS; Glutamate receptor ionotropic, NMDA 3A (GRIN3A) ligand-binding domain; NR3A LBD differential scanning fluorimetry, Tm shift; 0% = protein alone, 100% = glycine-bound protein; Tm shift relative to glycine control, % at 25 µM; hit rate 2.5% among 340,000;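 active = melting temperature shift of at least 10% of the positive control shift, at one fixed dose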
JMJD2C inh: inhibitors of GASC-1 histone demethylase, primary screen, biochemical, fluorescence, DELFIA europium | inhibition, % at 2.35 µM | AID 2099, 2009 | GST-JMJD2C(1-420) H3K9me3 demethylation | hit rate 0.069% among 330,000;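 active = more than half of a compound's replicate wells show inhibition beyond 50%, single wells judged on their own value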;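 also: signal counts dimethyl H3K9 product captured on neutravidin plate; 0% = median of DMSO wells and 100% = 0.3 times that DMSO median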
Target sequence (Q9H3R0 1-420 limits assumed): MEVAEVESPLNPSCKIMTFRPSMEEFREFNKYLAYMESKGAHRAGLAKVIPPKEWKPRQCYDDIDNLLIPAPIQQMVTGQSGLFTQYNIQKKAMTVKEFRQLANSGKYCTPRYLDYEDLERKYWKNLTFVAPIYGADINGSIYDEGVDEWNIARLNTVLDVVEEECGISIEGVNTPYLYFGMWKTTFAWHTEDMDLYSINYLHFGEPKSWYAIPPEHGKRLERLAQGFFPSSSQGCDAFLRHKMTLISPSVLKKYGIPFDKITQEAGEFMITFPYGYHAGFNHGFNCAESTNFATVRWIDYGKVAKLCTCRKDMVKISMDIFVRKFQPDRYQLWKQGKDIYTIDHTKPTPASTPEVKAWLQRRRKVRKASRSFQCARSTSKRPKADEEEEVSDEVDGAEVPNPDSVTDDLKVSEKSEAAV
aDG glyco up: activators of alpha-DG glycosylation, primary screen, uHTS, Pro5-aDG cells, AlphaScreen | alpha-DG glycosylation AlphaScreen (IIH6); 0% Pro5, 100% B10-LARGE cell signal | activation, % at 10 µM | hit rate 0.22% among 360,000 | AID 624168, 2012;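 active = activation of at least 8% versus controls, or a plate z-score of at least 8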;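 also: Pro5 are CHO cells carrying HIG-tagged alpha-DG that lacks glycosylation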
Active calls of the source: *; / = no result given.

SMILES	Lipid droplet	GC-A act	NPR2 activator	GRIN3A LBD mod	JMJD2C inh	aDG glyco up
O=C(/C=C/Nc1ccc(F)cc1)c1ccco1	13	1	4	15*	3	0
CC(C)c1ccc(/C=C/C(=O)Nc2nc3ccc([N+](=O)[O-])cc3s2)cc1	/	-4	5	8	1	0
CCN(C(=O)COC(=O)CCS(=O)(=O)c1ccccc1)c1c(N)n(Cc2ccccc2)c(=O)[nH]c1=O	/	-2	-3	17*	/	0
Cc1cc2c(cc1C)N(C(=O)CSC1=NCCS1)C(C)(C)c1ssc(=S)c1-2	67*	-4	-8	-4	6	-1
CS(=O)(=O)N[C@@H]1C[C@@H]2O[C@H](CO)CC[C@@H]2O[C@@H]1CCc1ccc(-c2ccccc2F)cc1	/	19	-3	/	/	/
Cc1cc(C(=O)OC(C(=O)Nc2ccc(C)c(Cl)c2)c2ccccc2)c(C)o1 (stereo unspecified)	1	0	5	26*	13	0
OC[C@@H]1[C@@H](c2ccccc2)C(c2cccc(Cl)c2)=NN1c1ccccc1	/	4	-17	26*	/	1
CC(C)(C)OC(=O)N1CCN(c2ccc(NC(=O)Cn3nnc(-c4ccccc4)n3)cc2)CC1	84*	4	6	1	-7	1
Nc1nc(SCc2ccccc2)c2ncn(CCO)c2n1	/	-1	5	-1	/	0
O=C(Nc1cccc(Cl)c1)Nc1csc([N+](=O)[O-])c1	-7	8	-4	31*	-5	0
Cc1sc(NC(=O)c2cc(-c3ccccc3)nc3ccccc23)c(C(N)=O)c1C	10	6	-3	17*	-13	0
Cc1nnc(N/N=C/c2ccccc2O)n1N	10	1	0	-2	-45	0
CC(=O)c1cccc(Nc2nc(-c3ccccc3)cs2)c1	3	1	-8	32*	17	0
COc1ccc(OC)c(NC(=O)COC(=O)CCC2CCCC2)c1	/	0	4	2	-1	0
O=C(Nc1nc(-c2cccs2)cs1)c1cccc(S(=O)(=O)N2CCCCC2)c1	12	0	5	10*	2	0
Clc1ccc2c(c1)c1ccccc1n2CN1CCOCC1	/	-6	-9	-7	0	0
CCC(CC)c1nnc(NC(=O)c2ccc(N3CCCCC3)c([N+](=O)[O-])c2)s1	-3	-1	1	-7	-6	0
O=C(Nc1ccc(Cl)cc1)O[C@@H]1CC[C@@]23CCCN2C(=O)CCC[C@H]3C1	/	-3	-8	/	/	/
CCOc1ccc(CCN2C(=S)N([C@@H](Cc3ccc(O)cc3)CN3CCC[C@@H]3CN3C(=S)NC[C@@H]3Cc3ccc(O)cc3)C[C@@H]2Cc2ccc(O)cc2)cc1	/	-2	6	/	/	0
Cc1cccc(C(=O)Nc2ccc(C(=O)N/N=C/c3cccnc3)cc2)c1	-1	4	-2	-8	-2	0
CCNC(=O)/C(C#N)=C/c1c(N(Cc2ccccc2)Cc2ccccc2)nc2ccccn2c1=O	-2	-4	0	22*	8	0
Cc1n[nH]c2ccc(Br)cc2c1=O	/	3	-6	/	/	0
Clc1ccc(-c2nc3ncccn3c2Nc2ccc3c(c2)OCCO3)cc1	/	45*	42*	-13	2	0
O=C1CCCC(=O)C1=C1SCCCS1	1	4	2	11*	0	0
Cc1cc(SCC(=O)N/N=C/c2ccc(O)cc2O)c(C)cc1Br	1	-3	-4	18*	-12	0
SMILES	Lipid droplet	GC-A act	NPR2 activator	GRIN3A LBD mod	JMJD2C inh	aDG glyco up
CCOC(=O)C1=C(C(=O)OCC)C2N(Cc3ccc(C#N)cc3)c3ccccc3[C@@]23C[C@@H](C(=O)OC)N(S(=O)(=O)c2ccccc2C)C3=N1 (stereo partly specified)	/	-1	5	/	/	/
C=CCO[C@H]1CN(C(=O)OC)[C@@H](c2ccccc2Br)C[C@H]1OCC=C	/	-14	-12	/	/	/
COc1ccc(NC(=O)COc2ccccc2)cc1Cl	0	-1	-1	-6	74	0
COc1ccc(/C=C/C(=O)c2oc3ccc(F)cc3c2C)cc1	-26	/	/	13*	-8	0
Nc1ccccc1Nc1cc(-c2ccccc2)nn1-c1cccc(Cl)c1	-15	2	-3	11*	2	0
Cc1ccc(C)c(N2CCN(S(=O)(=O)c3ccc4c(c3)CC(=O)N4C)CC2)c1	-20	0	4	-4	-12	0
COc1ccc(Oc2c(Cl)cnn(-c3ccc(C(C)C)c(C)c3)c2=O)cc1	/	1	19	/	/	/
CCOc1cc(S(=O)(=O)Nc2ccc(CC)cc2)ccc1Cl	1	3	14	13*	2	1
COc1ccc(NC(=S)Nc2cc(C)[nH]n2)cc1Cl	-21	5	2	12*	20	0
CCN1C(=O)N[C@@H](c2cccs2)C(C(=O)OC)=C1C	/	-1	-4	-1	-3	0
CC(C)C[C@@H]1CN(CCCC[C@H]2CNC(=O)C(=O)N2CCC2CCCCC2)C(=O)C(=O)N1CC1CCCCC1	/	2	-8	/	/	0
O=C(Nc1nc(-c2cc(Cl)sc2Cl)cs1)c1cccs1	-19	-1	-12	14*	3	0
COC(=O)C1CN(Cc2cn(Cc3ccc(OC)cc3)nn2)CCS(=O)(=O)N1Cc1ccccc1 (stereo unspecified)	/	1	-1	/	/	/
CC(=O)Nc1ccc(NC(=O)c2ccc(NS(=O)(=O)c3cc(C(C)(C)C)cc(C)c3C)cc2)cc1	0	-5	-11	26*	2	0
Cc1ccc(NS(=O)(=O)c2ccc(NC(=O)c3cccs3)cc2)c(C)c1	-25	0	0	29*	1	0
Cc1c(C(=O)NCc2ccccc2C(F)(F)F)sc(=O)n1Cc1ccc(Cl)c(Cl)c1	/	-3	-10	/	/	0
O=C(NC1CCCCN(Cc2cccc(Cl)c2)C1=O)c1ccc(COc2ccccc2)cc1 (stereo unspecified)	/	7	8	/	/	/
O=C(N/N=C/c1cc2c(cc1Cl)OCO2)c1cc(-c2ccccc2)n[nH]1	-11	2	25	32*	5	0
CCC(C(=O)NCc1ccc(F)cc1)N(Cc1ccco1)C(=O)c1snc(C(N)=O)c1N (stereo unspecified)	/	-33	-13	-10	39	0

Source: PubChem BioAssay
